Active and inactive are the calls of the source. No cut-off for these calls is given here.

What is called inhibition is the drop in the measured response relative to a control, in per cent.

The subject of test [1] is Prunus dulcis. In words: Inhibition of almonds beta-glucosidase. The gist of the method:
(§1)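 Commercial arylglycosidases, with α-L-fucosidase from bovine kidney. Activity was measured colorimetrically as p-nitrophenol released from the matching p-nitrophenyl glycoside substrate.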

In test [2] the test system is Saccharomyces cerevisiae. In words: Inhibition of yeast alpha-glucosidase. The gist of the method:
as §1

The target in test [3] is T1, Exo-1,4-beta-xylosidase xlnD (Aspergillus niger) (UniProt O00089).
T1 sequence (whole entry): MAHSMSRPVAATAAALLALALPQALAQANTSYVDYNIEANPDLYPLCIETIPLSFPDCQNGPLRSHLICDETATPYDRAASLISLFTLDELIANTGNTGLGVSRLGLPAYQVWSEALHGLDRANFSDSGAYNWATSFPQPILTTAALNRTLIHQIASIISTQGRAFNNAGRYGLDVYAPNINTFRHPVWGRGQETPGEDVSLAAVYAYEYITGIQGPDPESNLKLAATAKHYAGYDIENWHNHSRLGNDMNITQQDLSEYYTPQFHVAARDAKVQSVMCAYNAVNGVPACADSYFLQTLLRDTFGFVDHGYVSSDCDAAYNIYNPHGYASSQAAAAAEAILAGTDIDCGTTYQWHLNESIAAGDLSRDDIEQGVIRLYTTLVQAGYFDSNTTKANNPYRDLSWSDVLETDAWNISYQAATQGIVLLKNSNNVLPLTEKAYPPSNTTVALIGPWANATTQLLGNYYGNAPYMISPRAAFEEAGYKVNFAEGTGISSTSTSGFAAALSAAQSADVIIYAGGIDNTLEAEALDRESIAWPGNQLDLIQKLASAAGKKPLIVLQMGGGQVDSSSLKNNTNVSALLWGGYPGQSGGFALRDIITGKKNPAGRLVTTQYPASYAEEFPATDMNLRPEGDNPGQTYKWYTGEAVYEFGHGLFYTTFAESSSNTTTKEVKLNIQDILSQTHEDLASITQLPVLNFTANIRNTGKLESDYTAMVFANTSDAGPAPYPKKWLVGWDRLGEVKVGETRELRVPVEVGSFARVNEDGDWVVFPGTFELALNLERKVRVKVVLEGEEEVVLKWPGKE
The experiment in a line: Inhibition of Aspergillus niger beta-xylosidase. A digest of the protocol:
as §1

Test [4] relates to Aspergillus niger. In words: Inhibition of Aspergillus niger alpha-galactosidase. A digest of the protocol: as §1
Test [5] has as its target T2, Beta-galactosidase (Bos taurus) (UniProt Q58D55).
T2 sequence (whole entry): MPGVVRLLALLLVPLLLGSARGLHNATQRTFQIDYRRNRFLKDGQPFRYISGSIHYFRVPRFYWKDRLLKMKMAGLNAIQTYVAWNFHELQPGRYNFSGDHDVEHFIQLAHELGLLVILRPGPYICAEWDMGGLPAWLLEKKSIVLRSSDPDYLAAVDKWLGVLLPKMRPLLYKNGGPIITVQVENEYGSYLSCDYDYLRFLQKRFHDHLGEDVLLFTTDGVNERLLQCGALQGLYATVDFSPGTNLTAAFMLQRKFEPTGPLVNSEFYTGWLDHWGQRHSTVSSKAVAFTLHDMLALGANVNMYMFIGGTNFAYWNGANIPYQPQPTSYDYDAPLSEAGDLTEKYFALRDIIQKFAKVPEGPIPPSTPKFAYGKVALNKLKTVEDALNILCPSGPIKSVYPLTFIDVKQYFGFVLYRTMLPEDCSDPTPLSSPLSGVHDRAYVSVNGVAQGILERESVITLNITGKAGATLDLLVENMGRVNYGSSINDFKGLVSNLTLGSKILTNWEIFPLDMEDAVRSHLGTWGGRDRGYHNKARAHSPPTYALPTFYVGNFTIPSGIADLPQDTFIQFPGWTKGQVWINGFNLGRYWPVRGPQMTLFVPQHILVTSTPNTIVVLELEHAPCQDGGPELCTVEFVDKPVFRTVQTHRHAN
In words: Inhibition of bovine liver beta-galactosidase. The gist of the method: as §1

The subject of test [6] is Canavalia ensiformis. The experiment in a line: Inhibition of jack beans alpha-mannosidase. The gist of the method:
as §1

Test [7] deals with T3, Beta-mannosidase A (Aspergillus niger) (UniProt Q9UUZ3).
T3 sequence (whole entry): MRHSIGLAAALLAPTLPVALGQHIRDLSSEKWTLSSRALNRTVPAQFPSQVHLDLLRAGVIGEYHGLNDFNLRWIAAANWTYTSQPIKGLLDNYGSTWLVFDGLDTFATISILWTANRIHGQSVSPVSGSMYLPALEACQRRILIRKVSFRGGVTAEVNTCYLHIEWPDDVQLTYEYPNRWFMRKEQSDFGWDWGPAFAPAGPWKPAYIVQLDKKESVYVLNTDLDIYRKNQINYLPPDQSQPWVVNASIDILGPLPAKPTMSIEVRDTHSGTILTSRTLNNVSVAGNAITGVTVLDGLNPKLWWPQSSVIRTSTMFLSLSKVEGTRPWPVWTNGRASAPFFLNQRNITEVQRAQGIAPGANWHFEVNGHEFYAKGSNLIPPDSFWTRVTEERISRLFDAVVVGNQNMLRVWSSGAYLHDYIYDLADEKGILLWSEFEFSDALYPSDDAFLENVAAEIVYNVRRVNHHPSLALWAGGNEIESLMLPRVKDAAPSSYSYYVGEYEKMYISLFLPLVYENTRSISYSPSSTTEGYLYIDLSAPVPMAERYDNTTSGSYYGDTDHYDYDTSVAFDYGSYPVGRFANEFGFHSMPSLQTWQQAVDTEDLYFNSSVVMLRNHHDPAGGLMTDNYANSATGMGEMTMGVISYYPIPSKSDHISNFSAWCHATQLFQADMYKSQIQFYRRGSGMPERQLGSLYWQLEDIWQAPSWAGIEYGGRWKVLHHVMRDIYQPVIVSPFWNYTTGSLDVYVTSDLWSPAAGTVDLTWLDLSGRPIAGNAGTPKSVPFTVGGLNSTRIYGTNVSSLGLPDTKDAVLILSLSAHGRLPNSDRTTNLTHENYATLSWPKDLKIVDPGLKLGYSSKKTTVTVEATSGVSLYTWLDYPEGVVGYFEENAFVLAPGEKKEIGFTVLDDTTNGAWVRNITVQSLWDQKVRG
In words: Inhibition of Aspergillus niger beta-mannosidase at 380 uM. A digest of the protocol: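 β-Mannosidase was purified from Aspergillus niger. Activity was read colorimetrically as p-nitrophenol release from the p-nitrophenyl glycoside substrate, expressed relative to untreated enzyme over a range of inhibitor concentrations. Kinetics were analysed by Lineweaver-Burk plot.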

In the case of `OC[C@H]1N[C@H](CO)[C@@H](O)[C@@H]1O`, the outcome in test [1] and in test [2] was Active.
Regarding `C[C@H]1N[C@H](CO)[C@@H](O)[C@@H]1O`, the result in test [3], in test [4], in test [1], in test [2] and in test [6] was inactive. Further, in test [5], the outcome was Active. In test [7], this compound gave an inhibition of 50%.
As to `O[C@H]1[C@H]2[C@H](O)CCCN2C[C@H]1O`, in test [6], the outcome was Active.
With `OC[C@H]1NC[C@@H](O)[C@@H]1O`, the result in test [1] and in test [2] was Active.
`OC[C@H]1NC[C@@H](O)[C@@H](O)[C@@H]1O`: the result in test [6] was Active.
